The values below come from ChEMBL document CHEMBL5150043, “Discovery of Anthranilic Acid Derivatives as Difluoromethylornithine Adjunct Agents That Inhibit Far Upstream Element Binding Protein 1 (FUBP1) Function” (J Med Chem, 2022).

The test system of data set [1] is CHO-K1. Put plainly: Cytotoxicity against chinese hamster CHO-K1 cells assessed as decrease in cell viability measured after 48 hrs by ATPlite assay. Format: toxicity, cell-based, Cricetulus griseus. The settings on record: cho-k1, 48 h. The gist of the method:
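CHO-K1 cells dosed alone in 384-well format in parallel with Assays 1 and 2; MTC taken as highest concentration giving ≥90% relative growth versus untreated control; typical error ±10% (n = 3).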
Background: ATP-based viability assays read luminescence as a measure of living cells.

The test system of data set [2] is CHO-K1. Put plainly: Inhibition of spermidine uptake in chinese hamster CHO-K1 cells assessed as decrease in cell growth by measuring cellular ATP content measured after 48 hrs in presence of DFMO and spermidine by ATPlite assay. The following applies: Cricetulus griseus, CHO-K1, 48 h.
The nature of data set [3]: Inhibition of spermidine uptake chinese hamster CHO-K1 cells assessed as decrease in cell growth by measuring cellular ATP content measured after 48 hrs in presence of DFMO and spermidine by ATPlite assay. In kind it is functional, cell-based. The settings on record: Cricetulus griseus, CHO-K1, 48 h.

On to `COc1ccc(C(=O)Nc2ccc(N3CCN(c4cc(Cl)ccc4C)CC3)c(C(=O)O)c2)cc1`, for which the MTC with CHO-K1 [1] was determined as 14 µM. Besides, the EC50 in the data set with CHO-K1 [2] was determined as 5 µM.

Take `COC(=O)c1cc(N2CCN(c3cc(Cl)ccc3C)CC2)ccc1NC(=O)c1ccccc1OC`: in the data set with CHO-K1 [1], the MTC is > 40 µM. The EC50 (in the data set on CHO-K1 [2]; in data set [3]) was > 40 µM each time.

With `COc1ccc(C(=O)Nc2ccc(N3CCN(c4ccccc4)CC3)cc2C(=O)O)cc1`, the MTC in the data set with CHO-K1 [1] was 17 µM. In addition, the EC50 in the data set with CHO-K1 [2] was 15 µM; in data set [3] it was > 40 µM.

Turning to `COc1ccccc1N1CCN(c2ccc(N3C(=O)CCC3=O)cc2[N+](=O)[O-])CC1`, the MTC with CHO-K1 [1] is 27 µM. The EC50 in the data set with CHO-K1 [2] was 30 µM.

Regarding `COc1ccc(CC(=O)Nc2ccc(N3CCN(c4cc(Cl)ccc4C)CC3)cc2C(=O)O)cc1`, the MTC in the data set with CHO-K1 [1] was found to be 24 µM. In addition, the EC50 in the data set with CHO-K1 [2] came out at 25 µM; in data set [3], 32 µM.

Regarding `Cc1ccccc1C(=O)Nc1ccc(N2CCN(c3cc(Cl)ccc3C)CC2)c(C(=O)O)c1`, the MTC in the data set with CHO-K1 [1] was > 40 µM. The EC50 (in the data set with CHO-K1 [2]; in data set [3]) was > 40 µM in each case.

As to `COc1ccc(N2CCN(c3ccc(NC(=O)C4CCCCC4)cc3C#N)CC2)cc1`, the MTC in the data set with CHO-K1 [1] came out at 17 µM. Besides, the EC50 with CHO-K1 [2] is 23 µM; in data set [3], > 40 µM.

Regarding `CCN(CC)C(=O)CN1CCN(c2ccc(NC(=O)c3ccc(OC)cc3)c(C(=O)O)c2)CC1`, the MTC in the data set with CHO-K1 [1] was 28 µM. The EC50 (with CHO-K1 [2]; in data set [3]) was > 40 µM throughout.

For the molecule `COc1ccc(C(=O)Nc2ccc(N3CCN(c4cccc(C)c4)CC3)cc2C(=O)O)cc1`, the MTC in the data set on CHO-K1 [1] turned out to be 22 µM. In addition, the figures for the EC50 (with CHO-K1 [2]; in data set [3]) were 16 µM and > 40 µM, respectively.

As for `COc1ccc(C(=O)Nc2ccc(N3CCC(N4CCCCC4)CC3)cc2C(=O)O)cc1`, the MTC in the data set on CHO-K1 [1] is > 40 µM. The EC50 with CHO-K1 [2] was > 40 µM.

For the molecule `Cc1cccc(N2CCN(c3ccc(NC(=O)c4cccc(Cl)c4)c(C(=O)O)c3)CC2)c1C`, the MTC in the data set on CHO-K1 [1] was 10 µM. For the same molecule, the EC50 with CHO-K1 [2] was found to be 8 µM.

`Cc1ccc(C)c(N2CCN(c3ccc(NC(=O)c4ccc(Cl)cc4)cc3C(=O)O)CC2)c1`: the MTC in the data set with CHO-K1 [1] is > 40 µM. Besides, in the data set on CHO-K1 [2], the EC50 is > 40 µM.

As for `COc1ccc(C(=O)Nc2ccc(N3CCN(c4cccc(Cl)c4)CC3)cc2C(=O)O)cc1`, in the data set with CHO-K1 [1], the MTC was determined as 20 µM. Also, the EC50 in the data set with CHO-K1 [2] was 17 µM.

Regarding `O=C(Nc1ccc(N2CCN(C3CCCCC3)CC2)cc1C(=O)O)c1ccc(F)cc1`, in the data set with CHO-K1 [1], the MTC was > 40 µM. In addition, the EC50 with CHO-K1 [2] is > 40 µM.

In the case of `Cc1cccc(N2CCN(c3ccc(NC(=O)c4ccccc4F)cc3C(=O)O)CC2C)c1` (stereo not drawn), the MTC with CHO-K1 [1] was > 40 µM. In the data set on CHO-K1 [2], the EC50 is > 40 µM.

Regarding `COc1ccc(C(=O)Nc2ccc(N3CCN(c4ccccc4F)CC3)cc2C(=O)O)cc1`, the MTC in the data set with CHO-K1 [1] is 25 µM. Besides, the EC50 with CHO-K1 [2] came out at 33 µM.

For `Cc1cccc(N2CCN(c3ccc(NC(=O)c4ccccc4Cl)c(C(=O)O)c3)CC2)c1C`, in the data set on CHO-K1 [1], the MTC is 26 µM. Further, the EC50 with CHO-K1 [2] worked out at 22 µM.

On to `Cc1ccc(C)c(N2CCN(c3ccc(N4C(=O)CC(c5ccccc5)C4=O)cc3[N+](=O)[O-])CC2)c1` (stereo not drawn), for which the MTC with CHO-K1 [1] was 32 µM. For the same molecule, the EC50 in the data set on CHO-K1 [2] stood at 27 µM.

On to `COCCNC(=O)CN1CCN(c2ccc(NC(=O)c3ccc(OC)cc3)c(C(=O)O)c2)CC1`, for which, in the data set on CHO-K1 [1], the MTC was > 40 µM. Moreover, in the data set on CHO-K1 [2], the EC50 is > 40 µM.

As for `COc1ccccc1N1CCN(c2ccc(NC(=O)c3ccccc3)cc2C(=O)O)CC1`, the MTC in the data set with CHO-K1 [1] was > 40 µM. For the same molecule, the EC50 in the data set with CHO-K1 [2] was > 40 µM.

For the molecule `COc1ccc(C(=O)Nc2ccc(N3CCN(C4CCCCC4)CC3)cc2C(=O)O)cc1`, the MTC in the data set on CHO-K1 [1] was > 40 µM. Moreover, the EC50 with CHO-K1 [2] was > 40 µM.

As to `Cc1ccc(C(=O)Nc2ccc(N3CCN(c4cc(Cl)ccc4C)CC3)c(C(=O)O)c2)cc1`, the MTC in the data set with CHO-K1 [1] turned out to be 12 µM. The 50% effective concentration (EC50) in the data set with CHO-K1 [2] stood at 5 µM.

As to `O=C(Nc1ccc(N2CCN(c3ccccc3F)CC2)c(C(=O)O)c1)c1ccc(Cl)cc1`, the MTC in the data set on CHO-K1 [1] was > 40 µM. In the data set on CHO-K1 [2], the EC50 is > 40 µM.

The term EC50 denotes the concentration at which the effect is half-maximal.
